Measurements taken from PubChem BioAssay.
Calls of active or inactive are those of the source.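 Rule for the calls, unless noted: active = viability at or below 30% in both replicate assays; inconclusive = viability at or below 30% in just one of the two assays; inactive = the rest.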

Tests used:
[1] = Her2 expression decrease, cell viability multiplex – SKBR3 breast tumor cells, AlphaScreen, ATP viability, primary screen (AID 461;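 active = Her2 level under about 52% in both replicate screens, with viability over 70% of control, limit read from the data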;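 for Her2 level: lower value means less Her2 protein in the cells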;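 for viability: percent of carrier control wells set as 100% viability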); conditions: SKBR3 Her2 protein level, 18-24 h, measured here: SKBR3 viability, ATP luminescence, at 10 µM
[2] = biological target: Receptor tyrosine-protein kinase erbB-2 (Homo sapiens) (UniProt P04626); test: as above; conditions: 18-24 h, at 10 µM, stronger effect = lower value
Receptor tyrosine-protein kinase erbB-2 (Homo sapiens), sequence (P04626 whole entry, looked up): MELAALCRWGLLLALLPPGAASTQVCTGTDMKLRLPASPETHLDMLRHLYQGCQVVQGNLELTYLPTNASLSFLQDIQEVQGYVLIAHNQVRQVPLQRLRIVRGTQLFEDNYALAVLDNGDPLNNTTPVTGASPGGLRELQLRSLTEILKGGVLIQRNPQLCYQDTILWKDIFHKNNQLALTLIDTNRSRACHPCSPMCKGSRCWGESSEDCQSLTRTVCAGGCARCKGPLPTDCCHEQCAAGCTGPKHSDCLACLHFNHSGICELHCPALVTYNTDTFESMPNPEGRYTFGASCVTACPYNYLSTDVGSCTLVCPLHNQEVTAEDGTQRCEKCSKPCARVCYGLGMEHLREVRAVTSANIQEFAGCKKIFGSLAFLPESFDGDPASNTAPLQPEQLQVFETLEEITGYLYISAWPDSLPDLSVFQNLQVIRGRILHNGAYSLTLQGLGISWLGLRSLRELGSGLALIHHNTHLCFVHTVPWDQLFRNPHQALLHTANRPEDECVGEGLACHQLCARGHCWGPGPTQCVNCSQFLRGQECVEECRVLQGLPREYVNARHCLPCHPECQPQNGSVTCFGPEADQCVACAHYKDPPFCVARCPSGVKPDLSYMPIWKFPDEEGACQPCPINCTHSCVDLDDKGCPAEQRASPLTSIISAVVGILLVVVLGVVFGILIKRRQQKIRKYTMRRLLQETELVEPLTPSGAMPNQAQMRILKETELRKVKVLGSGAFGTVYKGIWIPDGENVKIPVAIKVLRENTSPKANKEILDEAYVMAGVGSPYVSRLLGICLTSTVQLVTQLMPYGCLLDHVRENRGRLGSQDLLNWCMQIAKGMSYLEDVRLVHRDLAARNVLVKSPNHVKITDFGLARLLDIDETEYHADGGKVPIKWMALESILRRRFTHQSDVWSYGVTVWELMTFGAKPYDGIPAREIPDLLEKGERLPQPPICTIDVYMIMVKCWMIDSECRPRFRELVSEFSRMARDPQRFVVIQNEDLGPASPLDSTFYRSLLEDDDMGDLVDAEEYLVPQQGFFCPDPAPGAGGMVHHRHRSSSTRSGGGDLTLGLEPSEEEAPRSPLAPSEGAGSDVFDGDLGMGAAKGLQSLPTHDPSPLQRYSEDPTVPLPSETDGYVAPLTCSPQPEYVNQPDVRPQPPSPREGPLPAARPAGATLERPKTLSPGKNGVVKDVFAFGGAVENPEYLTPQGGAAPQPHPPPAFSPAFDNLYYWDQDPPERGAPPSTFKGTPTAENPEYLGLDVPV

[3] = reduced viability of SK-BR-3 breast cancer cells – cell-based, 24 h, human, pilot screen (AID 572;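 active = viability at or below 10% of carrier control in both of two separate runs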;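 note: compound exposure lasted between 18 and 24 h rather than exactly 24 h; 100% = carrier-treated control wells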); conditions: SK-BR-3 viability, CellTiter-Glo luminescence, at 10 µM, stronger effect = lower value
[4] = HUVEC growth inhibition – cell-based, human, primary screen (AID 575); conditions: HUVEC proliferation, CellTiter-Glo luminescence, 72 h; at 10 µM; stronger effect = lower value;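 note: 100% = median of untreated cell wells with 0.1% DMSO on each plate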
In short: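 system = HUVEC primary cells | amount = 1250 cells/well | buffer or medium = supplemented EBM, 2% fetal bovine serum | dosing = single-point 10 µM, DMSO 0.1% final | times = 72 h compound incubation | detection = CTG luminescence | read-out = % viability relative to median vehicle-well signal on each plate | control set = vehicle and MePR control wells | format = collagen-coated 384-well format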

[5] = H69AR cell proliferation blockers – human, duplicate replicates, primary screen (AID 580;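 active = viability at or under a set limit in both replicates, limit being median viability minus 3 SD, cut at about 48% in these data, passing the limit was not always enough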;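 note: 100% = mean luminescence of untreated wells and 0% = no signal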); conditions: H69AR lung tumor cells viability, ATP luminescence, 72 h; at 10 µM; stronger effect = lower value
[6] = MRP1 drug-resistance reversers in H69AR cells – cell-based, doxorubicin co-treatment, pilot screen (AID 601;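 active = viability loss from added drug above about 55%, and viability with drug at most 40%, in both replicates, limit read from the data, passing the limit was not always enough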); conditions: CellTiter-Glo, 72 h, at 10 µM; for differential viability (reversal): stronger effect = higher value
[7] = yeast transport mutant growth inhibition pilot in 384-well plates, post-Golgi transport modulator project (AID 636; in the data active = inhibition above about 31%); conditions: absorbance 615 nm, about 18 h, stronger effect = higher value
[8] = growth suppression of yeast trafficking mutant, preliminary HTS, modulators of trafficking downstream of Golgi apparatus project, 1536-format plate, OD 615 nm (AID 637; in the data active = inhibition above about 30%); conditions: yeast transport mutant growth, absorbance 615 nm, 18 h; stronger effect = higher value
[9] = H69AR cells + 2 uM doxorubicin, measured here: viability with 2 uM doxorubicin, stronger effect = lower value
[10] = H69AR cells, compound alone cytotoxicity

Row | SMILES | viability [1] [%] | Her2 level [2] | viability [3] | viability [4] | viability [5] | differential viability (reversal) ([6]; H69AR cells + 2 uM doxorubicin) | viability [6, 9] [%] | viability [6, 10] [%] | inhibition [7] | inhibition [8]
1 | CN(C)S(=O)(=O)N1CCN(C(=O)N(c2ccccc2)c2ccccc2)CC1 | 81.5 | 154% (inactive) | 81.5% (inactive) | 99.4% (inactive) | 97.5% (inactive) | -4.56% (inactive) | 102 | 97.5 | 1.28% (inactive) | 12.7% (inactive)
2 | O=C1CCC(=O)N1OCCCCOc1ccccc1 | 123 | 93% (inactive) | 123% (inactive) | 107% (inactive) | 96.2% (inactive) | 5.21% (inactive) | 91 | 96.2 | -3.55% (inactive) | 0.48% (inactive)
3 | Cc1noc(C)c1C(=O)OCC(=O)Nc1ccccc1C(=O)NC(C)c1ccccc1 (stereo not given) | 90.5 | 86% (inactive) | 90.5% (inactive) | 70.5% (inactive) | 87.2% (inactive) | -6.91% (inactive) | 94.1 | 87.2 | -4.93% (inactive) | 6.72% (inactive)
4 | Cc1ccccc1NC(=O)C1CCN(c2cnccn2)CC1 | 98.5 | 103% (inactive) | 98.5% (inactive) | 89.2% (inactive) | 101% (inactive) | 8.59% (inactive) | 92.2 | 101 | -7.07% (inactive) | -5.48% (inactive)
5 | CC(=O)c1nnn(-c2nc(N3CCCC3)nc(N(c3ccccc3)c3ccccc3)n2)c1C | 87 | 76% (inactive) | 87% (inactive) | 97.8% (inactive) | 82.7% (inactive) | 5.7% (inactive) | 77 | 82.7 | -2.89% (inactive) | -3.45% (inactive)
6 | Cc1ccc(S(=O)(=O)Cc2ccc(C(=O)NCc3ccc4c(c3)OCO4)o2)cc1 | 98 | 84% (inactive) | 98% (inactive) | 84.7% (inactive) | 94.1% (inactive) | 6.79% (inactive) | 87.3 | 94.1 | -3.29% (inactive) | -4.76% (inactive)
7 | COc1ccc(OCCC(=O)NCc2ccccc2)cc1 | 103 | 105% (inactive) | 103% (inactive) | 95.7% (inactive) | 103% (inactive) | 19.8% (inactive) | 83.3 | 103 | -3.2% (inactive) | 2.9% (inactive)
8 | Cc1nc(/N=C\N(C)C)sc1C(=O)Nc1ccccc1 | 93 | 82% (inactive) | 93% (inactive) | 100% (inactive) | 96.2% (inactive) | 1.87% (inactive) | 94.3 | 96.2 | -5.81% (inactive) | -8% (inactive)
9 | O=c1cc(COn2nnc3ccc(C(F)(F)F)cc32)nc2sccn12 | 89.5 | 91.5% (inactive) | 89.5% (inactive) | 104% (inactive) | 85.7% (inactive) | -19.7% (inactive) | 105 | 85.7 | -1.71% (inactive) | 0.63% (inactive)
10 | OCCNc1nc2ccc(Cl)cc2[nH]1 | 84 | 100% (inactive) | 84% (inactive) | 108% (inactive) | 107% (inactive) | 9.03% (inactive) | 97.9 | 107 | -6.89% (inactive) | 5.08% (inactive)
11 | Cc1ccc2c(c1)NC(=O)C(CC(=O)NC1CCCCC1C)O2 (stereo not given) | 110 | 86.5% (inactive) | 110% (inactive) | 103% (inactive) | 97.1% (inactive) | -3.58% (inactive) | 101 | 97.1 | -2.53% (inactive) | -1.15% (inactive)
12 | C=CCn1c(SCC(=O)NC2CCCCC2)nnc1-c1sc(N)nc1C | 99.5 | 102% (inactive) | 99.5% (inactive) | 110% (inactive) | 95.8% (inactive) | 0.86% (inactive) | 94.9 | 95.8 | -2.8% (inactive) | -1.45% (inactive)
13 | Clc1ccc(CSc2nnc(Cn3cnc4ccccc43)o2)cc1 | 74.5 | 72% (inactive) | 74.5% (inactive) | 48.2% (inactive) | 99.2% (inactive) | 2.03% (inactive) | 97.2 | 99.2 | -4.32% (inactive) | -1.8% (inactive)
14 | CC(=O)Nc1ccc(S(=O)(=O)NCC2CCC(C(=O)NCCCN3CCCC3=O)CC2)cc1 (stereo not given) | 107 | 91.5% (inactive) | 107% (inactive) | 92.4% (inactive) | 94.3% (inactive) | 6.51% (inactive) | 87.8 | 94.3 | -4.13% (inactive) | 1.45% (inactive)
15 | CCCC(C(=O)NCc1ccco1)N(C(=O)CNS(=O)(=O)c1ccc(Cl)cc1)C1CCCC1 (stereo not given) | 122 | 91% (inactive) | 122% (inactive) | 74.1% (inactive) | 82.7% (inactive) | -4.13% (inactive) | 86.8 | 82.7 | -0.13% (inactive) | 3.55% (inactive)
16 | COC(=O)c1ccc(CSc2nc3c(cnn3-c3ccc(F)cc3)c(=O)[nH]2)o1 | 99 | 101% (inactive) | 99% (inactive) | 65.3% (inactive) | 92.5% (inactive) | -4.38% (inactive) | 96.9 | 92.5 | -2.19% (inactive) | -1.9% (inactive)

Row | SMILES | viability [1] [%] | Her2 level [2] | viability [3] | viability [4] | viability [5] | differential viability (reversal) ([6]; H69AR cells + 2 uM doxorubicin) | viability [6, 9] [%] | viability [6, 10] [%] | inhibition [7] | inhibition [8]
17 | CCOc1ccc(CN2C(=O)c3ccccc3C2C(=O)NCc2cccnc2)cc1 (stereo not given) | 96 | 96.5% (inactive) | 96% (inactive) | 86.6% (inactive) | 98.8% (inactive) | 1.78% (inactive) | 97 | 98.8 | -0.91% (inactive) | -3.02% (inactive)
18 | CC(C)CNC(=O)c1ccccc1NC(=O)c1ccc(CN2CCOCC2)cc1 | 92.5 | 96% (inactive) | 92.5% (inactive) | 106% (inactive) | 99.6% (inactive) | 11.9% (inactive) | 87.7 | 99.6 | -5.68% (inactive) | 1.8% (inactive)
19 | Cc1ccc(Cn2ncc3c(NCCCN4CCOCC4)ncnc32)cc1 | 92.5 | 92.5% (inactive) | 92.5% (inactive) | 96.8% (inactive) | 102% (inactive) | 18.2% (inactive) | 83.6 | 102 | -2.63% (inactive) | 0.32% (inactive)
20 | COc1cc(NC2=CC(=O)CC(C)(C)C2)cc(OC)c1 | 77 | 133% (inactive) | 77% (inactive) | 85.5% (inactive) | 96.8% (inactive) | 6.11% (inactive) | 90.6 | 96.8 | 0.26% (inactive) | -7.17% (inactive)
21 | N#Cc1c(NC(=O)CSc2nc(N)cc(=O)[nH]2)sc2c1CCCCCC2 | 104 | 90% (inactive) | 104% (inactive) | 59.9% (inactive) | 91.5% (inactive) | 5.43% (inactive) | 86.1 | 91.5 | -0.66% (inactive) | -10% (inactive)
22 | COc1ccccc1NC(=O)CSC1CC(=O)N(c2ccc3c(c2)OCO3)C1=O (stereo not given) | 98 | 82.5% (inactive) | 98% (inactive) | 96.5% (inactive) | 99.4% (inactive) | 0.975% (inactive) | 98.4 | 99.4 | -4.53% (inactive) | 0.16% (inactive)
23 | Cc1cc(C(=O)CSCc2nnc3n(CCC(C)C)c(=O)c4ccccc4n23)c(C)n1C | 99.5 | 84% (inactive) | 99.5% (inactive) | 84.2% (inactive) | 67.3% (inactive) | 0.59% (inactive) | 66.8 | 67.3 | -1.84% (inactive) | -0.73% (inactive)
24 | Cc1cc(N2CCC3(CC2)OCCO3)n2nc(C)c(-c3ccc(Cl)cc3)c2n1 | 84.5 | 84% (inactive) | 84.5% (inactive) | 71.9% (inactive) | 90.9% (inactive) | 12.5% (inactive) | 78.4 | 90.9 | -5.68% (inactive) | 2.38% (inactive)
25 | CC(=O)N(C)C1(c2nnnn2CCOC(=O)Nc2ccc(Cl)cc2)CCCCC1 | 114 | 114% (inactive) | 114% (inactive) | 98.1% (inactive) | 104% (inactive) | 12.5% (inactive) | 91 | 104 | -1.45% (inactive) | -8.33% (inactive)
26 | CS(=O)(=O)Nc1ccc(C(=O)NCc2ccco2)cc1 | 88.5 | 106% (inactive) | 88.5% (inactive) | 104% (inactive) | 103% (inactive) | 2.3% (inactive) | 101 | 103 | -1.05% (inactive) | -5.16% (inactive)
27 | CCc1nnc(NC(=O)CSc2nnc(CSc3nc(C)cc(C)n3)n2CC)s1 | 100 | 116% (inactive) | 100% (inactive) | 84.1% (inactive) | 88.7% (inactive) | 1.79% (inactive) | 86.9 | 88.7 | 0.77% (inactive) | 22.5% (inactive)
28 | O=C(Nc1ccc(N2C(=O)C3C4C=CC(C4)C3C2=O)cc1)Nc1cccnc1 (stereo not given) | 108 | 83% (inactive) | 108% (inactive) | 75.3% (inactive) | 86% (inactive) | -0.065% (inactive) | 86.1 | 86 | -3.29% (inactive) | -1.33% (inactive)
29 | CC(C)Cn1c(CN2CCN(c3ccccc3F)CC2)nc2c1c(=O)[nH]c(=O)n2C | 93 | 93% (inactive) | 93% (inactive) | 72.9% (inactive) | 93% (inactive) | 8.27% (inactive) | 84.8 | 93 | -4.27% (inactive) | -0.66% (inactive)
30 | COc1ccc(OC)c(CNC(=O)COc2cc(=O)n(C)c3ccccc23)c1 | 82 | 86.5% (inactive) | 82% (inactive) | 105% (inactive) | 88% (inactive) | 2.97% (inactive) | 85 | 88 | 2.31% (inactive) | -4.67% (inactive)
31 | Cc1ccc(NC(=O)c2ccccc2O)cc1 | 93.5 | 87.5% (inactive) | 93.5% (inactive) | 86.9% (inactive) | 89.2% (inactive) | -0.22% (inactive) | 89.4 | 89.2 | -1.49% (inactive) | -2.7% (inactive)
32 | CCn1nccc1C(=O)Nc1cc(Cl)ccc1Cl | 102 | 97.5% (inactive) | 102% (inactive) | 89.3% (inactive) | 112% (inactive) | 24.9% (inactive) | 86.7 | 112 | -5.66% (inactive) | -2% (inactive)
